# TAAR1 antag: human TAAR1 antagonists, primary screen, Fluo-8 calcium fluorescence, CHO RD-HGA16 cells; Trace amine-associated receptor 1 (Homo sapiens), Q96RJ0; antagonist; inhibition, % at 3 µM; hit rate 1.5% among 360,000;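 active means inhibition above a per-plate cutoff, the mean inhibition of test compounds on that plate plus 3 SD, cut at about 49% in these data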;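 further: 0% = DMSO plus EC80 beta-PEA response and 100% = DMSO alone without agonist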
#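 Test system: hTAAR1-expressing CHO RD-HGA16 cells, Gα16-coupled; Probe or stimulus: EC80 β-phenethylamine stimulus; Compound dosing: single nominal final test compound concentration of 3 µM; Timing: 140 s kinetic read after compound, 140 s after agonist; Signal: Fluo-8 calcium-sensitive fluorescence; Measure: % inhibition of agonist calcium response; Controls: DMSO and EC80 PEA controls.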
# TAAR1 ag: human TAAR1 agonists, primary screen, Fluo-8 calcium fluorescence, CHO RD-HGA16 cells | vehicle wells 0%, saturating PEA agonist 100% | activation, % at 3 µM | hit rate 0.99% among 360,000 | AID 624467, 2012;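 active means activation above the mean activation of all test compounds in the run plus 3 SD, cut at about 38% in these data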
#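 Assay system: CHO-derived RD-HGA16 cells with stable Gα16 and human TAAR1; timing: 17-24 h seeding, 75 min 37 °C dye, 30 min RT; read-out: % activation from peak over basal fluorescence ratio, DMSO-to-PEA scaled; measured by: kinetic Fluo-8 calcium fluorescence; benchmarks: low control DMSO, high control PEA (EC100); doses: 3 µM single concentration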
# OX1R antag-1: OX1R (HCRTR1) antagonists, primary screen, fluorescence, CHO/OX1R cells, Fluo-8 calcium, orexin A; Fluo-8 calcium fluorescence; inhibition, % at 5 µM; hit rate 0.43% among 330,000; AID 434989, 2010;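 active means inhibition above its plate's threshold, mean inhibition of all tested compounds on the plate plus 3 SD, cut at about 37% in these data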;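 further: 0% = orexin A challenge wells and 100% = SB-334867-A antagonist wells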
# Target sequence (O43613 whole entry, looked up): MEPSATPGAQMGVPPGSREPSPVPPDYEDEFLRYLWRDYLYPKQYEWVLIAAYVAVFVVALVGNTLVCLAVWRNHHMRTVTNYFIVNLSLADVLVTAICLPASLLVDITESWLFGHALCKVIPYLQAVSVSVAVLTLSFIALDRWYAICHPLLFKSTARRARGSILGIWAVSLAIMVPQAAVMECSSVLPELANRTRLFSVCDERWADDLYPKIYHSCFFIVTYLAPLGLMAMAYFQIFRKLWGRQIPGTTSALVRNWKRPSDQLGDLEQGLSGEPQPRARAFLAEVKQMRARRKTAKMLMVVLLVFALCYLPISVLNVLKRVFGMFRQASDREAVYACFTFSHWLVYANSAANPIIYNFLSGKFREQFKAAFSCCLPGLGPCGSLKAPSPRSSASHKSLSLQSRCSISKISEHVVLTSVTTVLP
# CHO parental Ca: ATP-evoked calcium signal inhibitors, parental CHO, primary screen, counter-screen for OX1R antagonist project, cell-based, fluorescence, Fluo-8 calcium dye; parental CHO-K1, ATP-induced calcium, Fluo-8 fluorescence; inhibition, % at 5.6 µM; hit rate 0.63% among 330,000; AID 463079, 2010;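 active means inhibition above that plate's mean sample inhibition plus 3 SD, cut at about 26% in these data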;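 further: 0% = ATP-challenged DMSO wells and 100% = DMSO wells without ATP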
#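 Test system: untransfected parental CHO cell line. Compound: one dose, 5.6 µM nominal. Detection: intracellular calcium via Fluo-8 no-wash fluorescent dye. Measure: % inhibition. Benchmarks: ATP-challenged DMSO wells low, unchallenged DMSO wells high.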
# OX1R antag-2: antagonists of human orexin 1 receptor (OX1R) | hit rate 1.8% among 330,000 | inhibition, % at 6.6 µM | Orexin/Hypocretin receptor type 1 (Homo sapiens), O43613 | OX1R-expressing cells, FRET antagonist read-out; in the data active means inhibition mostly above about 38%, no sharp cut-off; inactive means mostly below about 40%;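 further: 0% = agonist challenge alone and 100% = reference antagonist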
# GalR3 antag: GalR3 antagonists in HEK293 cells, primary screen, cell-based, fluorescence readout; HEK293 GalR3-CNG cAMP membrane potential fluorescence; galR3 body fused to GalR1 C-terminus; hit rate 0.44% among 360,000; AID 651719, 2012; inhibition, % at 3 µM;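 active means inhibition above the screen-wide average plus 3 SD, cut at about 13% in these data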;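 further: forskolin and galanin both at EC90 stimulate the cells; cAMP rise reported by CNG channel membrane potential dye signal; 0% = forskolin plus galanin with DMSO and 100% = forskolin alone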
# Active calls of the source: *; / = not tested or not shown. Only some compounds are listed: those with a hit (about 4.2% of all), similar ones and a draw of the others.
SMILES,TAAR1 antag,TAAR1 ag,OX1R antag-1,CHO parental Ca,OX1R antag-2,GalR3 antag
CN1CCN(C(=O)c2cc3c(c(-c4cccc(-c5cc6ccccc6o5)c4)n2)[C@H](CCO)N(S(=O)C(C)(C)C)C3)CC1 (stereo partly specified),50*,21,/,/,/,-6
C(=C\c1ccccc1)/C=N/N1CCN(c2ccccn2)CC1,-10,6,-27,-25,6,4
COc1ccc(/C=C/C(=O)OCc2cc(=O)n3c(n2)sc2ccccc23)cc1,-24,4,-16,1,16,6
O=C(Nc1ccc(OC(F)F)cc1)Nc1cccc(C(F)(F)F)c1,36,11,50*,60*,45*,-6
CCC1Sc2ccc(S(=O)(=O)CCC(=O)Nc3cccc(Br)c3)cc2NC1=O (stereo unspecified),49*,7,-14,-28,6,-5
O=C(Nc1ccc(Cl)cc1)N1CCC(c2nc(-c3ccccc3Cl)no2)CC1,32,11,32,37*,45,-8
CN(C)S(=O)(=O)Oc1ccsc1C(=O)Nc1cccc(Cl)c1Cl,5,1,-26,46*,42,-2
COc1ccc(S(=O)(=O)NCCSc2ccc(Cl)cc2)cc1OC,-3,32,-6,-13,5,-9
COc1ccc(C(=O)NCCCNC(=O)c2ccco2)cc1OC,-23,4,-2,1,7,-6
CC(N=C1NS(=O)(=O)c2ccccc21)c1ccccc1 (stereo unspecified),-23,11,-9,-13,9,4
CCN(CC)CCCNc1nc(-n2nc(C)cc2C)nc2sc3c(c12)CC(C)(C)OC3,-3,1,-29,-25,7,-2
O=C(COc1ccccc1)Nc1ccc(Cl)c(-c2nc3ncccc3o2)c1,10,7,-3,-9,26,-2
Cc1ccc(C(=O)NCC(c2ccco2)N2CCc3ccccc3C2)cc1 (stereo unspecified),-11,40*,-15,-8,23,-2
COc1cc(CNCCc2ccc(F)cc2)ccc1OCc1ccc(Cl)nc1,-4,37,-10,-12,10,-7
O=C(N/N=C/c1ccc([N+](=O)[O-])s1)C(O)c1ccccc1 (stereo unspecified),10,0,-5,-6,56*,-3
O=C(O)c1cccc(N2C(=O)C3C4C=CC(C4=C(c4ccccc4)c4ccccc4)C3C2=O)c1 (stereo unspecified),6,13,-14,10,33,-3
COc1ccc(OCC(=O)Nc2cc(S(=O)(=O)N3CCCC3)ccc2Cl)cc1,61*,39*,/,/,/,-3
CC(NC(=O)COC(=O)c1cccs1)c1ccccc1 (stereo unspecified),-1,2,1,-3,10,-6
CCN(Cc1cc(=O)n2ccsc2n1)c1cccc2ccccc12,-20,24,-6,-22,29,-1
O=c1oc2c3c4c(cc2c2c1CCC2)OCCN4CCC3,-1,0,-6,-13,59*,-4
COc1ccc(N2CCc3c(C)nc4c(OC)cccc4c32)cc1,-28,1,-5,6,70*,-10
Cc1ccccc1OCCn1cnc2cc([N+](=O)[O-])ccc2c1=O,49*,11,-27,2,31,3
COc1ccc(/C=C/C(=O)NC(=S)NNC(=O)c2ccco2)cc1,25,18,-12,-13,16,-2
O=C1NN(c2cccc(Br)c2)C(=O)/C1=C\c1ccc(O)cc1,-24,19,-13,-7,9,-11
CCCOC(=O)c1ccc(Oc2c(-c3ccc(O)cc3O)n[nH]c2C)cc1,16,15,4,50*,2,-2
Cc1cccc(CCN(C(=O)c2snc(C(N)=O)c2N)C(C(=O)NCC2CCCO2)c2ccc(F)cc2)c1 (stereo unspecified),59*,30,/,/,/,-8
COc1cc(C)ccc1OCC(=O)NCC1CCCO1 (stereo unspecified),-13,4,-15,-13,8,-7
